Measured values as given in publication PMC7218746 (Biomacromolecules, 2020).
Ends that are not written are not given here.

How the values were obtained:
[1] = system: Metalloprotease (type IV) collagenase from C. histolyticume; assay: Kinetics of Pep-NC cleavage by collagenase; assay type: in vitro ADME; settings: GPC; for change of molecular weight after incubation with collagenase: collagenase 30 units·mL–1, 24 h
In short: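 Polymer at 5 mg·mL–1 in PBS pH 7.4 with 0.9 mM CaCl2 and 0.02% NaN3, held 3 h at 4 °C, then 37 °C. l-Pep-NC incubated with or without type IV collagenase (0.5 units·mL–1); d-Pep-NC with 30 units·mL–1 for 24 h. Timed l-Pep-NC aliquots quenched 1 h with 0.1 M EDTA, dialysed, lyophilised. Mn by GPC (DMF/10 mM LiCl, 65 °C, RI detection, PEG standards).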

[2] = Determination of cloud points of polymers; assay type: physicochemical; settings: in PBS; refers to Table 1
[3] = Dynamic light scattering; assay type: physicochemical; settings: DLS, 1 mg·mL–1 in PBS pH 7.4, 37 °C, 173° angle; micelles as prepared
[4] = 37 °C, 5 mg·mL–1 polymer in PBS pH 7.4 with 0.9 mM CaCl2

Sequence | change of molecular weight after incubation with collagenase [1, 4] | change of molecular weight in the absence of the enzyme ([1]; 24 h, 37 °C, PBS pH 7.4) | time for cleavage of the peptide block ([1]; collagenase 0.5 units·mL–1, 37 °C, 5 mg·mL–1 polymer in PBS pH 7.4 with 0.9 mM CaCl2) [min] | LCST [2] [°C] | Z-average diameter [3] [nm]
KGPQGIFGQK [D-Pep-NC, (NIPAM-co-HPMA-Cys)-PEG-D-Peptide-PEG-P(NIPAM-co-HPMA-Cys)] | did not change | – | – | – | –
KGPQGIFGQK [L-Pep-NC, P(NIPAM-co-HPMA-Cys)-PEG-peptide-PEG-P(NIPAM-co-HPMA-Cys)] | reduced to half its original molecular weight | No change in the molecular weight | 160 | – | –
KGPQGIFGQK [Pep-NC, P(NIPAM-co-HPMA-Cys)-PEG-peptide-PEG-P(NIPAM-co-HPMA-Cys)] | – | – | – | ~31 | 87 ± 1
